HUVEC prolif 384: inhibitors of human endothelial cell proliferation. HUVEC proliferation, CellTiter-Glo luminescence, 72 h; stronger effect = lower value. viability, % at 10 µM (by protocol). 86,000 compounds, 1.1% hits;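 active = viability at or below 30%; inactive = viability above 30%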
bCat KO growth: beta-catenin-lacking colon tumor cell growth suppression | HCT116 beta-catenin knockout viability, CellTiter-Glo, 60 h; stronger effect = lower value | viability, % at 10 µM | 140,000 compounds, 1.5% hits | AID 818;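 active = viability at or under a set limit, the compound median less 4 SD, cut at about 6% in these data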
H69AR growth 86K: growth inhibitors of human H69AR lung tumor cells; H69AR lung tumor viability, ATP luminescence, 72 h; stronger effect = lower value; viability, % at 10 µM; 85,000 compounds, 6% hits;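 active = viability at or below 40%; inactive = viability above 40%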;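 note: multidrug resistant small cell line overexpressing MRP-1 efflux transporter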
Fibroblast inh: blocks proliferation of human lung fibroblasts; 85,000 compounds, 1.1% hits; viability, % at 10 µM; LL 47 human lung fibroblast viability, ATP luminescence; stronger effect = lower value;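 active = viability at or below 50% in the single dose screen; inactive = viability above 50%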;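 note: compound exposure lasted 72 h before the ATP readout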
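Times – overnight cell rest, 72 h compound treatment at 37 °C · Test system – human lung fibroblast line LL 47, low passage · Amount – 1,150 cells in each well · Controls – cell-only wells, no compound · Doses – 0.1% DMSO in all compound wells · Measured by – CellTiter-Glo luminescence · Buffer or medium – IMEM plus 15% FBS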
PTEN del growth: suppresses growth of cells with PTEN deletion | HCT116 PTEN-null viability, CellTiter-Glo, 60 h; stronger effect = lower value | viability, % at 10 µM | 140,000 compounds, 1.2% hits;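 active = viability at or below a set limit, 4 SD under the median of all tested compounds, cut at about 3.7% in these data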;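 note: PTEN knockout HCT116 line with beta catenin targeted HCT116 as companion control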
Large screens that a line does not name were inactive. The full list was thinned out, with hits kept by preference.

O=C(NNC(=O)c1cc(-c2ccccc2)n(-c2ccccc2)n1)c1cccc([N+](=O)[O-])c1	none (no result: HUVEC prolif 384, H69AR growth 86K, Fibroblast inh)
CCOc1cccc(NCc2cc3c(C(C)(C)C)nn(-c4ccccc4)c3[nH]c2=O)c1	none
O=C(NC1CCCC1)c1cnn2c(C(F)(F)F)cc(-c3ccc4c(c3)OCO4)nc12	HUVEC prolif 384 28, H69AR growth 86K 17
COc1ccccc1CNC(=O)C1(c2ccc(Cl)cc2)CC1	none (no result: HUVEC prolif 384, H69AR growth 86K, Fibroblast inh)
NNC(=O)CSc1cccc2cccnc12	none (no result: HUVEC prolif 384, H69AR growth 86K, Fibroblast inh)
Cn1c(=O)[nH]c(=O)c2c1nc(Br)n2CCCSc1nc2ccccc2o1	H69AR growth 86K 16
Cc1sc2nc(SCC(=O)N3CCCCC3)[nH]c(=O)c2c1C	none
Cc1cc(C)nc(SCC(=O)N/N=C\C(Br)=C\c2ccccc2)n1	none (no result: HUVEC prolif 384, H69AR growth 86K, Fibroblast inh)
CCCCNC(=O)COc1ccccc1C(=O)c1cc(C#N)c(=O)n(CCOC)c1	none (no result: HUVEC prolif 384, H69AR growth 86K, Fibroblast inh)
CCC1Oc2ccc(C)cc2N(CC(=O)N(Cc2ccc3c(c2)OCO3)CC2CCCO2)C1=O (centres undefined)	none
CC(C)(C)c1cc2cccnc2n1Cc1cccc(Cl)c1	none (no result: HUVEC prolif 384, H69AR growth 86K, Fibroblast inh)
Cc1cccc(NCc2ccccc2O)n1	none
O=C(CC1(O)C(=O)N(C/C=C/c2ccccc2)c2ccccc21)c1ccccn1 (centres undefined)	H69AR growth 86K 24
O=C(c1ccco1)N1CCN(c2ncnc3c2[nH]c2ccc(Br)cc23)CC1	H69AR growth 86K 38.2
COC(=O)CSc1snnc1-c1ccc(Cl)cc1Cl	none
CCCCSc1nc(N)c(NC(=O)c2ccco2)c(=O)[nH]1	none
O=S(=O)(c1ccc2c(c1)OCCO2)N1CCC(c2nc3ccc(Cl)cc3[nH]2)CC1	H69AR growth 86K 15
COc1ccc2ccccc2c1/C=N\n1c(C)cc(C)c(C(N)=O)c1=O	none (no result: HUVEC prolif 384, H69AR growth 86K, Fibroblast inh)
CCc1ccc(C2=NNC(=Nc3cccc(S(=O)(=O)N(C)C)c3)SC2)cc1	bCat KO growth 3.9 (no result: HUVEC prolif 384, H69AR growth 86K, Fibroblast inh)
COc1ccc2nc(Sc3c([N+](=O)[O-])nc(C)n3Cc3ccccc3)[nH]c2c1	bCat KO growth 4.6, PTEN del growth 1.7 (no result: HUVEC prolif 384, H69AR growth 86K, Fibroblast inh)
O=C(O)C1C2C=CC(C3CC23)C1C(=O)N1CCc2ccccc21 (centres undefined)	none
O=C(Cn1c(=O)n(CCCC(=O)NC2CCCC2)c(=O)c2ccccc21)NCCC1=CCCCC1	bCat KO growth 5.3, H69AR growth 86K 29, Fibroblast inh 49, PTEN del growth 2.8
N#C/C(C(N)=O)=c1/ccc2c(c1)N1C3=C(CCCC3)CC3CCCCC31N=2 (centres undefined)	H69AR growth 86K 1.9
COc1cc2c(=O)n(Cc3ccccc3)c(=O)n(CC(=O)C(C)(C)C)c2cc1OC	none (no result: bCat KO growth, PTEN del growth)
O=[N+]([O-])c1ccc(Sc2ccccc2)nc1	none (no result: HUVEC prolif 384, H69AR growth 86K, Fibroblast inh)
NS(=O)(=O)c1ccc(Nc2nc(-c3ccc4ccccc4c3)cs2)cc1	H69AR growth 86K 32
COc1ccc2oc(=O)c(/C(C)=N/NC(=O)c3ccncc3)cc2c1	none (no result: HUVEC prolif 384, H69AR growth 86K, Fibroblast inh)
O=C(Nc1cccc2c1CCCC2)C1CCCN(S(=O)(=O)c2cccc3nonc23)C1 (centres undefined)	none
O=C(c1nn2c(C(F)(F)F)cc(-c3ccco3)nc2c1Br)N1CCCc2ccccc21	H69AR growth 86K 39, Fibroblast inh 46
OC(COCc1ccc(Cl)cc1)CN1CCN(CC(O)COCc2ccc(Cl)cc2)CC1 (centres undefined)	bCat KO growth 5.5
Nc1ccc(C(=O)OCc2nc3c(ccc4ccccc43)[nH]2)cc1	none
COc1cccc(C(=O)Nc2ccc(N3CCN(Cc4ccccc4)CC3)cc2)c1	none
CCCCC(=O)Nc1ccc(C(=O)Nc2ccc(S(=O)(=O)N3CCCC3)cc2)cc1	Fibroblast inh 42
CCC(C)NC(=O)CSc1nc2c(sc(=S)n2Cc2ccco2)c(=O)n1-c1ccccc1 (centres undefined)	H69AR growth 86K 32
CC1(C)Cc2c(sc3c2c(=N)n(Cc2ccco2)c(=O)n3CC(=O)Nc2ccc(Cl)cc2)CO1	Fibroblast inh 21.8 (no result: bCat KO growth, PTEN del growth)
C=CCNc1nc(N(c2ccccc2)c2ccccc2)nc(-n2ccnc2)n1	none
Cc1ccc(S(=O)(=O)Nc2ccnc3ccccc23)cc1	none
O=C(c1cn(-c2ccccc2)nc1-c1ccncc1)n1nnc2ccccc21	H69AR growth 86K 8.1 (no result: bCat KO growth, Fibroblast inh, PTEN del growth)
CC(=O)Nc1cccc(OCc2ccc(S(=O)(=O)Cc3ccccc3)cc2)c1	none (no result: HUVEC prolif 384, H69AR growth 86K, Fibroblast inh)
Cc1cccc(OCc2nnc(SCC(=O)Nc3cccc(C(=O)N4CCOCC4)c3)o2)c1C	none (no result: HUVEC prolif 384, H69AR growth 86K, Fibroblast inh)
Cc1cccc2sc(NNC(=O)c3ccc(S(=O)(=O)N4CC(C)CC(C)C4)cc3)nc12 (centres undefined)	bCat KO growth 2.2, PTEN del growth 1.9 (no result: HUVEC prolif 384, H69AR growth 86K, Fibroblast inh)

Screening results (PubChem BioAssay)
